Results: ChEMBL document CHEMBL4414600, “Discovery of a Furanopyrimidine-Based Epidermal Growth Factor Receptor Inhibitor (DBPR112) as a Clinical Candidate for the Treatment of Non-Small Cell Lung Cancer” (J Med Chem, 2019)

Columns and labels:
[1] = target: T1, Tyrosine-protein kinase TXK (Homo sapiens) (UniProt P42681); test: Binding affinity to wild-type human partial length TXK (L238 to W527 residues) expressed in bacterial expression system assessed as residual binding level at 10000 nM by Kinomescan method relative to control
T1 sequence (whole entry): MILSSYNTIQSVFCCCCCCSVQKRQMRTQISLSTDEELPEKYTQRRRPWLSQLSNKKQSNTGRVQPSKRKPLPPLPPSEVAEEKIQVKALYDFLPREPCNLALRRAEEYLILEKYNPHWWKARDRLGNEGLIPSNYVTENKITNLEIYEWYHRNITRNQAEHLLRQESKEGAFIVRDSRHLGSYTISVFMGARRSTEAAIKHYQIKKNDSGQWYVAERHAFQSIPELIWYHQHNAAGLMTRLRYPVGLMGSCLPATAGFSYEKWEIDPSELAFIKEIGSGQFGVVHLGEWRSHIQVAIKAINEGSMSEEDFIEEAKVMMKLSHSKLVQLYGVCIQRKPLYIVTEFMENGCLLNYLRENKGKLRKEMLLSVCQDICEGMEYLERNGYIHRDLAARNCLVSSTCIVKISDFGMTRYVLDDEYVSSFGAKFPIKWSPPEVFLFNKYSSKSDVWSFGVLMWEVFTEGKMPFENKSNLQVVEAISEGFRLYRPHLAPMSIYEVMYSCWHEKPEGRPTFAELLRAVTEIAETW
How it was run: (§1)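 KINOMEScan competition binding panel run at 10,000 nM compound, with results expressed as percent of control binding. S(10) is the fraction of non-mutant kinases below 10% of control, out of 395 tested.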

[2] = target: Receptor tyrosine-protein kinase erbB-4 (Homo sapiens) (UniProt Q15303); test: Binding affinity to wild-type human partial length ERBB4 (L690 to K994 residues) expressed in bacterial expression system assessed as residual binding level at 10000 nM by Kinomescan method relative to control; how it was run: as §1
[3] = target: Tyrosine-protein kinase Blk (Homo sapiens) (UniProt P51451); test: Binding affinity to wild-type human partial length BLK (G211 to L503 residues) expressed in bacterial expression system assessed as residual binding level at 10000 nM by Kinomescan method relative to control; how it was run: as §1
[4] = Cmax in rat at 23.6 mg/kg, po; type: ADME, organism-based; design: dose 23.6 mg/kg, route oral; settings: in vivo
How it was run: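 Rat pharmacokinetics: single IV injection at 5 mg/kg or oral dosing at 20 mg/kg (23.6 mg/kg oral for one compound). Plasma parameters t1/2, CL, Vss, AUC(0-inf), Cmax, Tmax and oral bioavailability F were derived from the concentration–time profiles.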

Receptor tyrosine-protein kinase erbB-4 (Homo sapiens), sequence (Q15303 whole entry, the tested form may be a part): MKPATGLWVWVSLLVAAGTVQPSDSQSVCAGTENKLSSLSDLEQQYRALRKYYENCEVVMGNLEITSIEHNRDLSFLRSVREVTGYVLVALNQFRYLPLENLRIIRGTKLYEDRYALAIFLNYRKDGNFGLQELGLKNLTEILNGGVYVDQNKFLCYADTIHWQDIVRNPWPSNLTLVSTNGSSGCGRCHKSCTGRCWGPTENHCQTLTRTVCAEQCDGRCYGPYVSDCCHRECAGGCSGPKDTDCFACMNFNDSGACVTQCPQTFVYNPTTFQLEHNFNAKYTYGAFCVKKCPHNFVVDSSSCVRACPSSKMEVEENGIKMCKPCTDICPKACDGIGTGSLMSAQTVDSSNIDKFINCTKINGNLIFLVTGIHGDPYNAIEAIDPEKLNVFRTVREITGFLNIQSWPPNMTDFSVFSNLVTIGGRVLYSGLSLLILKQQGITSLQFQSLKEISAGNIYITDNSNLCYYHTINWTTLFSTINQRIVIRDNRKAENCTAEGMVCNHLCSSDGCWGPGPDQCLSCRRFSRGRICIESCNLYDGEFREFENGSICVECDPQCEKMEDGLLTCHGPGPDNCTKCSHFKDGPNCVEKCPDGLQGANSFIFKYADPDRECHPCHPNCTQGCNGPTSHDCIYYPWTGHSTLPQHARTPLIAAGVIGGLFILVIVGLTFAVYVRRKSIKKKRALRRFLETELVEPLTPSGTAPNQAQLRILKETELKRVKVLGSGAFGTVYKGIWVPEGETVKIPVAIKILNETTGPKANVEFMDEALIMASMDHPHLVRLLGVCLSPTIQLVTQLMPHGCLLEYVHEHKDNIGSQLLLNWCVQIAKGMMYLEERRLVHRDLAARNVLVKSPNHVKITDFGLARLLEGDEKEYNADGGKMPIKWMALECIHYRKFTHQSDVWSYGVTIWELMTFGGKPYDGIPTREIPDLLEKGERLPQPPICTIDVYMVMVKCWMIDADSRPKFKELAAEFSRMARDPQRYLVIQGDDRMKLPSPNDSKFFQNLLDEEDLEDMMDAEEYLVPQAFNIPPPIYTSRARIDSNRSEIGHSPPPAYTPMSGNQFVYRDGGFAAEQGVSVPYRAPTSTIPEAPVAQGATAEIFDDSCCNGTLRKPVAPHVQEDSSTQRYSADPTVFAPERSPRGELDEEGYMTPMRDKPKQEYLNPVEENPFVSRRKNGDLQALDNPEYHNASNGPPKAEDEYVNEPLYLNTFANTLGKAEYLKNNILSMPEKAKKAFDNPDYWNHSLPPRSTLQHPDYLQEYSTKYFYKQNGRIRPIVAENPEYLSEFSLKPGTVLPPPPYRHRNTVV
Tyrosine-protein kinase Blk (Homo sapiens), sequence (P51451 2-505 limits assumed): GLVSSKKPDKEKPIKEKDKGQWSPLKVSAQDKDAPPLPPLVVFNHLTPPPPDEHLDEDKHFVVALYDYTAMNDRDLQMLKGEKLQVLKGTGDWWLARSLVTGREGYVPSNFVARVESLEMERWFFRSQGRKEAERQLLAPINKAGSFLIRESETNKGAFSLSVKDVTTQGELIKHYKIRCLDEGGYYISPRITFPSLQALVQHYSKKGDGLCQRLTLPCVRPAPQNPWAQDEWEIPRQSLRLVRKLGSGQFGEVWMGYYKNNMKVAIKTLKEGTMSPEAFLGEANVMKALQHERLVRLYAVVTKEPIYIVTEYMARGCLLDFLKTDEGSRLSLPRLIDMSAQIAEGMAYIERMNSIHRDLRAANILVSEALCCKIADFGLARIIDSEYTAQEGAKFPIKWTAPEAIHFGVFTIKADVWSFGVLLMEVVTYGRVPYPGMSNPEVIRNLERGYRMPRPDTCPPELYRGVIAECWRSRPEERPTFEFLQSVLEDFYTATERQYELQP

## CN(C)C/C=C/C(=O)Nc1cccc(-c2c(-c3ccccc3)oc3ncnc(N[C@H](CO)c4ccccc4)c23)c1
[1]
  Activity: < 10%
[2]
  Activity: 0.05%
[3]
  Activity: 0.25%
[4]
  Cmax: 508 ng/mL
